# Test results published in ChEMBL document CHEMBL2034933, “New quinazolinone-pyrimidine hybrids: synthesis, anti-inflammatory, and ulcerogenicity studies” (Eur J Med Chem, 2012).
# Tested on: Rattus norvegicus
# Test: Antiinflammatory activity in albino rat assessed as inhibition of carrageenan-induced paw edema at 100 mg/kg, po administered 1 hr prior to carrageenan-challenge measured after 3 hrs
# Type: functional
# Conditions: not given
# Summary of the method: (§1)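 Adult albino rats of both sexes (120–150 g), pre-hydrated with 3 ml water by gavage, five per group. Test agents suspended in distilled water with a few drops of Tween 80, given orally 1 h before sub-plantar injection of 50 µl 1% carrageenan into the right hind paw. Dial-gauge paw thickness taken at 0.5, 1, 2 and 3 h, with the left paw as reference. % inhibition = (Wc−Wt)/Wc × 100 against saline/Tween 80 controls.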
row,Structure (SMILES),inhibition in vivo at 100 mg/kg
1,N#Cc1c(Nc2ccc(Cl)cc2)nc(SCC(=O)Nn2c(COc3ccc(Cl)cc3Cl)nc3ccccc3c2=O)nc1-c1ccccc1,59.6%
2,N#Cc1c(-c2ccccc2)nc(SCC(=O)Nn2c(COc3ccc(Cl)cc3Cl)nc3ccccc3c2=O)n(Cc2ccccc2)c1=O,79%
3,N#Cc1c(-c2ccc(Cl)cc2)nc(SCC(=O)Nn2c(COc3ccc(Cl)cc3Cl)nc3ccccc3c2=O)[nH]c1=O,64.9%
4,O=C(CSc1nc(-c2ccc(O)cc2)c(C(=O)O)c(=O)[nH]1)Nn1c(COc2ccc(Cl)cc2Cl)nc2ccccc2c1=O,38.6%
5,O=C(CSc1nc(-c2ccccc2)c(C(=O)O)c(=O)[nH]1)Nn1c(COc2ccc(Cl)cc2Cl)nc2ccccc2c1=O,64.9%
6,N#Cc1c(Nc2ccc(Cl)cc2)nc(SCC(=O)Nn2c(COc3ccc(Cl)cc3Cl)nc3ccccc3c2=O)nc1-c1ccc(Cl)cc1,64.9%
7,N#Cc1c(Nc2ccccc2)nc(SCC(=O)Nn2c(COc3ccc(Cl)cc3Cl)nc3ccccc3c2=O)nc1-c1ccc(Cl)cc1,56.1%
8,N#Cc1c(Cl)nc(SCC(=O)Nn2c(COc3ccc(Cl)cc3Cl)nc3ccccc3c2=O)nc1-c1ccc(Cl)cc1,68.4%
9,N#Cc1c(Nc2ccccc2)nc(SCC(=O)Nn2c(COc3ccc(Cl)cc3Cl)nc3ccccc3c2=O)nc1-c1ccccc1,78.1%
10,O=C(CSc1nc(-c2ccc(Cl)cc2)c(C(=O)O)c(=O)[nH]1)Nn1c(COc2ccc(Cl)cc2Cl)nc2ccccc2c1=O,61.4%
11,N#Cc1c(Nc2ccc(Cl)cc2)nc(SCC(=O)Nn2c(COc3ccc(Cl)cc3Cl)nc3ccccc3c2=O)nc1-c1ccc(O)cc1,79%
12,N#Cc1c(-c2ccc(Cl)cc2)nc(SCC(=O)Nn2c(COc3ccc(Cl)cc3Cl)nc3ccccc3c2=O)n(Cc2ccccc2)c1=O,77.2%
13,N#Cc1c(Nc2ccc(O)cc2)nc(SCC(=O)Nn2c(COc3ccc(Cl)cc3Cl)nc3ccccc3c2=O)nc1-c1ccccc1,59.6%

# Tested on: Rattus norvegicus
# Test: Antiinflammatory activity in albino rat assessed as inhibition of carrageenan-induced paw edema at 100 mg/kg, po administered 1 hr prior to carrageenan-challenge measured after 1 hr
# Type: functional
# Conditions: not given
# Summary of the method: as §1
row,Structure (SMILES),inhibition in vivo at 100 mg/kg
1,N#Cc1c(Nc2ccc(Cl)cc2)nc(SCC(=O)Nn2c(COc3ccc(Cl)cc3Cl)nc3ccccc3c2=O)nc1-c1ccccc1,54.5%
2,N#Cc1c(-c2ccccc2)nc(SCC(=O)Nn2c(COc3ccc(Cl)cc3Cl)nc3ccccc3c2=O)n(Cc2ccccc2)c1=O,77.3%
3,N#Cc1c(-c2ccc(Cl)cc2)nc(SCC(=O)Nn2c(COc3ccc(Cl)cc3Cl)nc3ccccc3c2=O)[nH]c1=O,63.6%
4,O=C(CSc1nc(-c2ccc(O)cc2)c(C(=O)O)c(=O)[nH]1)Nn1c(COc2ccc(Cl)cc2Cl)nc2ccccc2c1=O,36.4%
5,O=C(CSc1nc(-c2ccccc2)c(C(=O)O)c(=O)[nH]1)Nn1c(COc2ccc(Cl)cc2Cl)nc2ccccc2c1=O,69.1%
6,N#Cc1c(Nc2ccc(Cl)cc2)nc(SCC(=O)Nn2c(COc3ccc(Cl)cc3Cl)nc3ccccc3c2=O)nc1-c1ccc(Cl)cc1,54.5%
7,N#Cc1c(Nc2ccccc2)nc(SCC(=O)Nn2c(COc3ccc(Cl)cc3Cl)nc3ccccc3c2=O)nc1-c1ccc(Cl)cc1,43.6%
8,N#Cc1c(Cl)nc(SCC(=O)Nn2c(COc3ccc(Cl)cc3Cl)nc3ccccc3c2=O)nc1-c1ccc(Cl)cc1,63.6%
9,N#Cc1c(Nc2ccccc2)nc(SCC(=O)Nn2c(COc3ccc(Cl)cc3Cl)nc3ccccc3c2=O)nc1-c1ccccc1,77.3%
10,O=C(CSc1nc(-c2ccc(Cl)cc2)c(C(=O)O)c(=O)[nH]1)Nn1c(COc2ccc(Cl)cc2Cl)nc2ccccc2c1=O,58.2%
11,N#Cc1c(Nc2ccc(Cl)cc2)nc(SCC(=O)Nn2c(COc3ccc(Cl)cc3Cl)nc3ccccc3c2=O)nc1-c1ccc(O)cc1,72.7%
12,N#Cc1c(-c2ccc(Cl)cc2)nc(SCC(=O)Nn2c(COc3ccc(Cl)cc3Cl)nc3ccccc3c2=O)n(Cc2ccccc2)c1=O,72.7%
13,N#Cc1c(Nc2ccc(O)cc2)nc(SCC(=O)Nn2c(COc3ccc(Cl)cc3Cl)nc3ccccc3c2=O)nc1-c1ccccc1,72.7%

# Tested on: Rattus norvegicus
# Test: Antiinflammatory activity in albino rat assessed as inhibition of carrageenan-induced paw edema at 100 mg/kg, po administered 1 hr prior to carrageenan-challenge measured after 0.5 hrs
# Type: functional
# Conditions: not given
# Summary of the method: as §1
row,Structure (SMILES),inhibition in vivo at 100 mg/kg
1,N#Cc1c(Nc2ccc(Cl)cc2)nc(SCC(=O)Nn2c(COc3ccc(Cl)cc3Cl)nc3ccccc3c2=O)nc1-c1ccccc1,51.9%
2,N#Cc1c(-c2ccccc2)nc(SCC(=O)Nn2c(COc3ccc(Cl)cc3Cl)nc3ccccc3c2=O)n(Cc2ccccc2)c1=O,76%
3,N#Cc1c(-c2ccc(Cl)cc2)nc(SCC(=O)Nn2c(COc3ccc(Cl)cc3Cl)nc3ccccc3c2=O)[nH]c1=O,61.5%
4,O=C(CSc1nc(-c2ccc(O)cc2)c(C(=O)O)c(=O)[nH]1)Nn1c(COc2ccc(Cl)cc2Cl)nc2ccccc2c1=O,32.7%
5,O=C(CSc1nc(-c2ccccc2)c(C(=O)O)c(=O)[nH]1)Nn1c(COc2ccc(Cl)cc2Cl)nc2ccccc2c1=O,61.5%
6,N#Cc1c(Nc2ccc(Cl)cc2)nc(SCC(=O)Nn2c(COc3ccc(Cl)cc3Cl)nc3ccccc3c2=O)nc1-c1ccc(Cl)cc1,46.1%
7,N#Cc1c(Nc2ccccc2)nc(SCC(=O)Nn2c(COc3ccc(Cl)cc3Cl)nc3ccccc3c2=O)nc1-c1ccc(Cl)cc1,36.5%
8,N#Cc1c(Cl)nc(SCC(=O)Nn2c(COc3ccc(Cl)cc3Cl)nc3ccccc3c2=O)nc1-c1ccc(Cl)cc1,61.5%
9,N#Cc1c(Nc2ccccc2)nc(SCC(=O)Nn2c(COc3ccc(Cl)cc3Cl)nc3ccccc3c2=O)nc1-c1ccccc1,71.2%
10,O=C(CSc1nc(-c2ccc(Cl)cc2)c(C(=O)O)c(=O)[nH]1)Nn1c(COc2ccc(Cl)cc2Cl)nc2ccccc2c1=O,51.9%
11,N#Cc1c(Nc2ccc(Cl)cc2)nc(SCC(=O)Nn2c(COc3ccc(Cl)cc3Cl)nc3ccccc3c2=O)nc1-c1ccc(O)cc1,65.4%
12,N#Cc1c(-c2ccc(Cl)cc2)nc(SCC(=O)Nn2c(COc3ccc(Cl)cc3Cl)nc3ccccc3c2=O)n(Cc2ccccc2)c1=O,61.5%
13,N#Cc1c(Nc2ccc(O)cc2)nc(SCC(=O)Nn2c(COc3ccc(Cl)cc3Cl)nc3ccccc3c2=O)nc1-c1ccccc1,61.5%

# Tested on: Rattus norvegicus
# Test: Antiinflammatory activity in albino rat assessed as inhibition of carrageenan-induced paw edema at 100 mg/kg, po administered 1 hr prior to carrageenan-challenge measured after 2 hrs
# Type: functional
# Conditions: not given
# Summary of the method: as §1
row,Structure (SMILES),inhibition in vivo at 100 mg/kg
1,N#Cc1c(Nc2ccc(Cl)cc2)nc(SCC(=O)Nn2c(COc3ccc(Cl)cc3Cl)nc3ccccc3c2=O)nc1-c1ccccc1,57.9%
2,N#Cc1c(-c2ccccc2)nc(SCC(=O)Nn2c(COc3ccc(Cl)cc3Cl)nc3ccccc3c2=O)n(Cc2ccccc2)c1=O,79%
3,N#Cc1c(-c2ccc(Cl)cc2)nc(SCC(=O)Nn2c(COc3ccc(Cl)cc3Cl)nc3ccccc3c2=O)[nH]c1=O,64.9%
4,O=C(CSc1nc(-c2ccc(O)cc2)c(C(=O)O)c(=O)[nH]1)Nn1c(COc2ccc(Cl)cc2Cl)nc2ccccc2c1=O,38.6%
5,O=C(CSc1nc(-c2ccccc2)c(C(=O)O)c(=O)[nH]1)Nn1c(COc2ccc(Cl)cc2Cl)nc2ccccc2c1=O,68.4%
6,N#Cc1c(Nc2ccc(Cl)cc2)nc(SCC(=O)Nn2c(COc3ccc(Cl)cc3Cl)nc3ccccc3c2=O)nc1-c1ccc(Cl)cc1,61.4%
7,N#Cc1c(Nc2ccccc2)nc(SCC(=O)Nn2c(COc3ccc(Cl)cc3Cl)nc3ccccc3c2=O)nc1-c1ccc(Cl)cc1,50.9%
8,N#Cc1c(Cl)nc(SCC(=O)Nn2c(COc3ccc(Cl)cc3Cl)nc3ccccc3c2=O)nc1-c1ccc(Cl)cc1,68.4%
9,N#Cc1c(Nc2ccccc2)nc(SCC(=O)Nn2c(COc3ccc(Cl)cc3Cl)nc3ccccc3c2=O)nc1-c1ccccc1,78.1%
10,O=C(CSc1nc(-c2ccc(Cl)cc2)c(C(=O)O)c(=O)[nH]1)Nn1c(COc2ccc(Cl)cc2Cl)nc2ccccc2c1=O,61.4%
11,N#Cc1c(Nc2ccc(Cl)cc2)nc(SCC(=O)Nn2c(COc3ccc(Cl)cc3Cl)nc3ccccc3c2=O)nc1-c1ccc(O)cc1,77.2%
12,N#Cc1c(-c2ccc(Cl)cc2)nc(SCC(=O)Nn2c(COc3ccc(Cl)cc3Cl)nc3ccccc3c2=O)n(Cc2ccccc2)c1=O,77.2%
13,N#Cc1c(Nc2ccc(O)cc2)nc(SCC(=O)Nn2c(COc3ccc(Cl)cc3Cl)nc3ccccc3c2=O)nc1-c1ccccc1,59.6%

# Tested on: Rattus norvegicus
# Test: Ulcerogenic activity in fasted albino rat assessed as ulcer index at 100 mg/kg po administered qd for 3 days measured on day 4
# Type: toxicity, organism-based
# Design: dose 100 mg/kg, route oral
# Conditions: in vivo, 72 h
# Summary of the method: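 Albino rats of both sexes (120–150 g), five per group, fasted 20 h, then dosed orally in 1% Tween (test agents 100 mg/kg, celecoxib and diclofenac sodium 50 mg/kg). Feeding cycle: 2 h fast, 2 h feed, 20 h fast, repeated with doses on days 2 and 3. Ulcers scored 0–4. Ulcer index = %incidence/10 + mean ulcer number + mean severity.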
row,Structure (SMILES),UI
1,N#Cc1c(-c2ccccc2)nc(SCC(=O)Nn2c(COc3ccc(Cl)cc3Cl)nc3ccccc3c2=O)n(Cc2ccccc2)c1=O,10.9
2,N#Cc1c(Nc2ccccc2)nc(SCC(=O)Nn2c(COc3ccc(Cl)cc3Cl)nc3ccccc3c2=O)nc1-c1ccccc1,13.26
3,N#Cc1c(Nc2ccc(Cl)cc2)nc(SCC(=O)Nn2c(COc3ccc(Cl)cc3Cl)nc3ccccc3c2=O)nc1-c1ccc(O)cc1,12.08
4,N#Cc1c(-c2ccc(Cl)cc2)nc(SCC(=O)Nn2c(COc3ccc(Cl)cc3Cl)nc3ccccc3c2=O)n(Cc2ccccc2)c1=O,11.3
